From ChEMBL document CHEMBL4346709, “Design and Optimization Leading to an Orally Active TTK Protein Kinase Inhibitor with Robust Single Agent Efficacy” (J Med Chem, 2019) come the findings set out here.

The target in series [1] is T1, Dual specificity protein kinase TTK (Homo sapiens, UniProt P33981).
T1 sequence (P33981 whole entry): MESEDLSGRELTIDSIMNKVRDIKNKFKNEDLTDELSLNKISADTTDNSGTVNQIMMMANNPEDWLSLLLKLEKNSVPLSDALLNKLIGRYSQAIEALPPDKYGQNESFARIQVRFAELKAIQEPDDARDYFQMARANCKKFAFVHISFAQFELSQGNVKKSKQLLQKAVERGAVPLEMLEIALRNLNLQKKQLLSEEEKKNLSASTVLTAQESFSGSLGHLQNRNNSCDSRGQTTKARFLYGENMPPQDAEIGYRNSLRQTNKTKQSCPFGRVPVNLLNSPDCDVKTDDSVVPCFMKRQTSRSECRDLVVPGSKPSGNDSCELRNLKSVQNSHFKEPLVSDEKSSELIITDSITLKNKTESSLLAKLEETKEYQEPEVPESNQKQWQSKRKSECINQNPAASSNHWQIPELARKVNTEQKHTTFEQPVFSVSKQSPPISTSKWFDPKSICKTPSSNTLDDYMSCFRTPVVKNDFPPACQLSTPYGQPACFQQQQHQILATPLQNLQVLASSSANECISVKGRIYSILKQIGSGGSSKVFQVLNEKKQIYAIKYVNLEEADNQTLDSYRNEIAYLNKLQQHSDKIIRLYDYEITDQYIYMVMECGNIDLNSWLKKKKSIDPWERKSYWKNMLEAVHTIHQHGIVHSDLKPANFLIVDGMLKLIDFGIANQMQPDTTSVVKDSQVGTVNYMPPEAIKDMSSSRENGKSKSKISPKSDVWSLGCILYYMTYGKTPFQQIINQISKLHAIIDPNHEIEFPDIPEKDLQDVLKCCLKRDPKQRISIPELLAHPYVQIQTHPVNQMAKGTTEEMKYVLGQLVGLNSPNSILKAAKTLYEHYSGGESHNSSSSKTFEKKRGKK
Nature of the series: Inhibition of TTK in human CAL51 cells assessed as decrease in phosphorylated TTK T686 levels after 1 hr by Western blot analysis. The format is cell-based.

Series [2] has as its system CAL-51. Put plainly: Antitumor activity against human CAL51 cells xenografted in po dosed CB17 SCID mouse assessed as tumor growth inhibition administered every seven days for 16 days and measured twice per week up to 31 days by caliper method. The format is functional, organism-based. The method in brief:
(§1)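 Female CB17 SCID mice, 6-8 weeks old, inoculated subcutaneously with 2×10^6 CAL-51 cells. Oral dosing once weekly (QW) at 30-120 mg/kg, or 30 mg/kg BID QW, for 16 days, against vehicle control. Tumour long and short axes measured twice weekly by digital caliper; volume = width² × length/2. Values are TGI; data are mean ± SEM.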

Series [3] in a line: Toxicity in CB17 SCID mouse xenografted with human CAL51 cells assessed as loss of body weight at 30 mg/kg, po […] for 16 days and measured up to 31 days. The series is classed as organism-based. The following applies: in vivo. In a few lines:
(§2)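 Female CB17 SCID mice bearing subcutaneous CAL-51 xenografts (2×10^6 cells). Oral dosing once weekly at 30-120 mg/kg, or 30 mg/kg BID once weekly, for 16 days. Body weight loss tracked alongside tumour measurements, against vehicle.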
On the technique in general: A xenograft is tissue or cells of one species grown in another, often human tumour cells in immunodeficient mice.

A short description of series [4]: Toxicity in CB17 SCID mouse xenografted with human CAL51 cells assessed as loss of body weight at 30 to 120 mg/kg, po administered every seven days for 16 days and measured up to 31 days. The format is organism-based. The following applies: in vivo. The method in brief: as §2
Series [5] is described as follows: AUC in CB17 SCID mouse at 30 mg/kg, po. The conditions noted are these: in vivo. The series is classed as ADME, organism-based. In a few lines:
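Oral PK in SCID mice at 30 mg/kg. Compound is formulated either in CMCT (0.5% CMC/0.25% tween-80) or in 5% TPGS, 10% captisol, 50 mM citrate buffer, depending on compound. Cmax and AUC are measured.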

In series [6] the test system is CAL-51. Nature of the series: Induction of apoptosis in human CAL51 cells xenografted in CB17 SCID mouse assessed as activation of cleaved caspase-3 at 10 mg/kg, po measured after 1 to 48 hrs by MSD electrochemiluminescent immunoassay relative to control. The format is functional. The method in brief:
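CB17 SCID mice bearing CAL-51 tumours of 300-500 mm3 given compound orally. At preset time points the mice were euthanised and the tumours dissected and snap-frozen in liquid nitrogen. pHH3 Ser10 or cleaved caspase measured by MSD electrochemiluminescent immunoassay kit. Data are mean ± SEM.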

Series [7] has as its target Mitogen-activated protein kinase 10 (Homo sapiens, UniProt P53779). Nature of the series: Inhibition of recombinant human full length N-terminal GST-tagged JNK3 expressed in baculovirus expression system at 3 uM by Z'-LYTE assay relative to control. In a few lines: (§3)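 Kinase selectivity panel: single-point assessment at 3 µM, n=1.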
Series [8] addresses Leucine-rich repeat serine/threonine-protein kinase 2 (Homo sapiens, UniProt Q5S007). Put plainly: Inhibition of recombinant human GST-tagged LRRK2 catalytic domain (970 to 2527 residues) expressed in baculovirus expression system using LRRKtide as substrate measured after 1 hr by Alexa fluor-647 ADP tracer-based ADAPTA assay.
Series [9] concerns CAL-51. Put plainly: Antitumor activity against human CAL51 cells xenografted in CB17 SCID mouse assessed as tumor growth inhibition at 60 mg/kg, po administered every seven days for 16 days and measured twice per week up to 31 days by caliper method relative to control. The format is functional. The conditions noted are these: CAL-51, po, read-out: TGI. In a few lines: as §1

The nature of series [10]: Metabolic stability in human liver S9 fraction assessed as parent compound remaining after 60 mins. The format is ADME, subcellular. The conditions noted are these: read-out: Stability.
Series [11] has as its system CAL-51. Put plainly: Antitumor activity against human CAL51 cells xenografted in CB17 SCID mouse assessed as tumor growth inhibition at 30 mg/kg, po administered every seven days for 16 days and measured twice per week up to 31 days by caliper method relative to control. The series is classed as functional. The following applies: CAL-51, po, read-out: TGI. In a few lines:
as §1

The species named for series [12] is Homo sapiens. Nature of the series: Selectivity ratio of IC50 for inhibition of recombinant human GST-tagged LRRK2 G2019S mutant catalytic domain (970 to 2527 residues) expressed in baculovirus expression system to IC50 for inhibition of Kinase Tracer 236 binding to recombinant human full-length GST-tagged TTk expressed in baculovirus expression system.
Series [13] in a line: AUC in rat at 10 mg/kg, po. The format is ADME, organism-based. The following applies: in vivo. In a few lines:
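Rat oral PK at 10 mg/kg. Compound is given as a solution in CMCT (0.5% CMC/0.25% tween-80) or formulated in 5% TPGS, 10% captisol, 50 mM citrate buffer. Cmax and AUC are recorded.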

For series [14], the target named is Leucine-rich repeat serine/threonine-protein kinase 2 (Homo sapiens, UniProt Q5S007, G2019S). Nature of the series: Inhibition of recombinant human GST-tagged LRRK2 G2019S mutant catalytic domain (970 to 2527 residues) expressed in baculovirus expression system using LRRKtide as substrate measured after 1 hr by Alexa-fluor-647 ADP tracer-based ADAPTA assay.
Series [15] is filed under the species Homo sapiens. Nature of the series: Selectivity ratio of IC50 for recombinant human GST-tagged LRRK2 catalytic domain (970 to 2527 residues) expressed in baculovirus expression system to IC50 for inhibition of Kinase Tracer 236 binding to recombinant human full-length GST-tagged TTk expressed in baculovirus expression system.
The target in series [16] is Dual specificity protein kinase CLK2 (Homo sapiens, UniProt P49760). Nature of the series: Inhibition of recombinant human GST-tagged CLK2 catalytic domain (137 to 498 residues) expressed in baculovirus expression system at 3 uM by Z'-LYTE assay relative to control. The method in brief:
as §3

Sequence of Leucine-rich repeat serine/threonine-protein kinase 2 (Homo sapiens, UniProt Q5S007) (Q5S007 whole entry, the tested form may be a part): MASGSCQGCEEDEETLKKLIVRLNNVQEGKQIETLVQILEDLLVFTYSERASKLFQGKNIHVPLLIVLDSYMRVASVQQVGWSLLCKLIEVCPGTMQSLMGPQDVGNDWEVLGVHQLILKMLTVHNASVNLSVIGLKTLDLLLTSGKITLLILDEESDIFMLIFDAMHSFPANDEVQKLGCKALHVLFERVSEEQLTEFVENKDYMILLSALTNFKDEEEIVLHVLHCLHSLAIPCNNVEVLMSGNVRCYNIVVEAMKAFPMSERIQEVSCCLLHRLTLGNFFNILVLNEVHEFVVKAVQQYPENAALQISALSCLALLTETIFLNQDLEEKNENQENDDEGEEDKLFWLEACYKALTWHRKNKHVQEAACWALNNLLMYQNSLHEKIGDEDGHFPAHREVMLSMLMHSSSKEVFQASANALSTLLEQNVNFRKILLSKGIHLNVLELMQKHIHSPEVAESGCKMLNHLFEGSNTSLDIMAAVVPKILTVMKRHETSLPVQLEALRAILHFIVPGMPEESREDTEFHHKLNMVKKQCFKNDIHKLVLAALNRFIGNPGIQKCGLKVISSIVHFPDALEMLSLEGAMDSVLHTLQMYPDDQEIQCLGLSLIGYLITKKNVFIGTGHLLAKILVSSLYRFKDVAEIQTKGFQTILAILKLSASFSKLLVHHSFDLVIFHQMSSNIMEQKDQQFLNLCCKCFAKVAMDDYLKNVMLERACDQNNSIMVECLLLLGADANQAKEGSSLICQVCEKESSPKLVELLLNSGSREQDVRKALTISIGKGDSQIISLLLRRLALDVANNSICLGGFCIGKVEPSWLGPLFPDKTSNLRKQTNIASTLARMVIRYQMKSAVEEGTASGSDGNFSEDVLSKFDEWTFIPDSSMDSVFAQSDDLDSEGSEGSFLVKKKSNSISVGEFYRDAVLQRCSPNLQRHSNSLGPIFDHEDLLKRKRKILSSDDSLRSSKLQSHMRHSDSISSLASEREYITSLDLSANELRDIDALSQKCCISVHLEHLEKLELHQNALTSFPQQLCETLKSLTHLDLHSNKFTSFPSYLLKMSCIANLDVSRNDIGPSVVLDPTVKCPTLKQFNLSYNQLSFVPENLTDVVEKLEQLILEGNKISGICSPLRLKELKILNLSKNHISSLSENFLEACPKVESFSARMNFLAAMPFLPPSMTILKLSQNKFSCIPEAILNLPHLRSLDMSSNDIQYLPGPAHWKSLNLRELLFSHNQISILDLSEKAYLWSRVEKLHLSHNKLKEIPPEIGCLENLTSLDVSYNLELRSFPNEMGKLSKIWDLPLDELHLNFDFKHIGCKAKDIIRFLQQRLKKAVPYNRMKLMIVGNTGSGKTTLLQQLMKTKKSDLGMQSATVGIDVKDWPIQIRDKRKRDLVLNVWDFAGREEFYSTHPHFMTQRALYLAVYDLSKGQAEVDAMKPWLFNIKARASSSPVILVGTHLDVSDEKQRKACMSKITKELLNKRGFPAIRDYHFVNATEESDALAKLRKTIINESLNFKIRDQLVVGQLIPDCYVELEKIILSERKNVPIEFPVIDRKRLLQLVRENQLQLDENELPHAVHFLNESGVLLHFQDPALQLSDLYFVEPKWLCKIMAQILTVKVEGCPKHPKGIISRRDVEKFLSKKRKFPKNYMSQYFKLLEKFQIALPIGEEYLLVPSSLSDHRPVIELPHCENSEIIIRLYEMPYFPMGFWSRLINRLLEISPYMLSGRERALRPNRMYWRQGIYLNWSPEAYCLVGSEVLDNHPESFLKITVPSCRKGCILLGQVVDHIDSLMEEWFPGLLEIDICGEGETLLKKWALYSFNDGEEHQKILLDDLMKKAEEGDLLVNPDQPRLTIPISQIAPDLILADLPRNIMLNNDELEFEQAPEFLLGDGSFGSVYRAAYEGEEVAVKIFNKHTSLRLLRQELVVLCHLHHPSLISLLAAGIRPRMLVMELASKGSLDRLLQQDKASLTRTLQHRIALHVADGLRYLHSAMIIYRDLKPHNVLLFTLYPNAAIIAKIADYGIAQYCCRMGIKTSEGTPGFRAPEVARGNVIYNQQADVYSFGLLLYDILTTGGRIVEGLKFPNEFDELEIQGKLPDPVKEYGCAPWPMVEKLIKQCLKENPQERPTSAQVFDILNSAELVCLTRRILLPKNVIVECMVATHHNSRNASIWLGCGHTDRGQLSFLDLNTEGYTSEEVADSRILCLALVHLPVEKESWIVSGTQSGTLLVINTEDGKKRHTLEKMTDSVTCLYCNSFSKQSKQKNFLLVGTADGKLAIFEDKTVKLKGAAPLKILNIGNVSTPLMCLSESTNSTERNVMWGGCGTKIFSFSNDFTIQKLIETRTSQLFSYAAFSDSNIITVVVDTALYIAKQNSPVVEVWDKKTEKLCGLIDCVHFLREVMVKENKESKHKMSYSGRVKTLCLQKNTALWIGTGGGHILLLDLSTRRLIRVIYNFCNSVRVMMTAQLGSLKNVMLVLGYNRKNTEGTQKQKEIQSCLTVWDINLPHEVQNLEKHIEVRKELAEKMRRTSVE
Sequence of Leucine-rich repeat serine/threonine-protein kinase 2 (Homo sapiens, UniProt Q5S007, G2019S) (Q5S007 whole entry G2019S, the tested form may be a part): as the sequence (Q5S007 whole entry, the tested form may be a part) above, with G2019S counted along it
Sequence of Mitogen-activated protein kinase 10 (P53779 whole entry, the tested form may be a part): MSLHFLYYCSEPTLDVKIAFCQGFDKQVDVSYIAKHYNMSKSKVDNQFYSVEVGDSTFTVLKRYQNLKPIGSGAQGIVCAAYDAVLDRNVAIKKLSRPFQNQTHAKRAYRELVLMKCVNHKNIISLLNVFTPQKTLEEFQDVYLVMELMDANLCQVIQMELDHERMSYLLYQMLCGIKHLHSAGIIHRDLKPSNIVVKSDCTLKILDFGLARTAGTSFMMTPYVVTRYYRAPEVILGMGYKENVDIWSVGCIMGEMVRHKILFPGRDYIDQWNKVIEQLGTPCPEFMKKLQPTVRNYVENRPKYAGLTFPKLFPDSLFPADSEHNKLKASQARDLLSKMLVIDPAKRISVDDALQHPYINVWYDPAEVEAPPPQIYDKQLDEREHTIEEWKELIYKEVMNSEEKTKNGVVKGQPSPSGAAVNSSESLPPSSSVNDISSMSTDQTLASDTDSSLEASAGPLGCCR
Sequence of Dual specificity protein kinase CLK2 (P49760 whole entry, looked up, the tested form may be a part): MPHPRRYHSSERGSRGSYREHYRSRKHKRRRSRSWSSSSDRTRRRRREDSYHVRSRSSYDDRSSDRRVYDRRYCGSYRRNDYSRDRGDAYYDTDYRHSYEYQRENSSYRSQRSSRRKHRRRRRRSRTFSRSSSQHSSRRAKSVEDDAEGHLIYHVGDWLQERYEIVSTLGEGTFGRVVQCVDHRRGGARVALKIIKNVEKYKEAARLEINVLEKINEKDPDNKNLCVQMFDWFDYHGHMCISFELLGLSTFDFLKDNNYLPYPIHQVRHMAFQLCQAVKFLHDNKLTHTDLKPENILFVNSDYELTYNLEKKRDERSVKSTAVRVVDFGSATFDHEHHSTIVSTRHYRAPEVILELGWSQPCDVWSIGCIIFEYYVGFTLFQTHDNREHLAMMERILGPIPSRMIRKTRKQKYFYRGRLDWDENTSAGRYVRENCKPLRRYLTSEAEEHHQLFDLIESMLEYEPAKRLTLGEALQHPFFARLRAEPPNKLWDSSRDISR

Consider `C[C@@H](Oc1cc(C(=O)N(C)C)ccc1Nc1nc(O[C@H]2CC[C@@](C)(O)CC2)c2c(Cl)c[nH]c2n1)C(F)(F)F`, for which the IC50 (as a rule, the concentration that inhibits the measured activity by half) in series [1] came to 11000 pM; in series [8] it was 1 pM; in [14] it was 1 pM. Also, the TGI result with CAL-51 [2] was “Dose-dependent effect”. The Activity result in series [3] is listed as “Non-Toxic”; in series [4], “Non-Toxic”; in the series with CAL-51 [6], 159%. Further, the AUC (commonly the area under the concentration-time curve, a measure of exposure) in [5] was 22.5 µM·h; in [13], 26 to 26.3 µM·h. For the same molecule, the inhibition in [7] and in series [16] was > 80% each time. The inhibition in vivo at 60 mg/kg in the series with CAL-51 [9] was found to be 65%. Moreover, the remaining at 1 h in series [10] is 65%. In addition, in the series on CAL-51 [11], the inhibition in vivo at 30 mg/kg was 59%. Further, the Ratio IC50 in the series filed under Homo sapiens [12] and in the series listed under Homo sapiens [15] was < 100 throughout.
